Reference: ChEMBL document CHEMBL3407434, “Antivascular and anti-parasite activities of natural and hemisynthetic flavonoids from New Caledonian Gardenia species (Rubiaceae)” (Eur J Med Chem, 2015)

Tests used:
[1] = system: Trypanosoma brucei gambiense; assay: Antitrypanosomal activity against Trypanosoma brucei gambiense Feo assessed as parasite growth inhibition at 50 uM after 72 hrs by fluorescence assay relative to control; type: functional; conditions: read-out: GI
Procedure, shortened: (§1)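 Bloodstream-form T. b. gambiense Feo at 10^5 parasites/mL, screened at 50 and 10 µM in triplicate. Incubated 72 h at 37 °C under 5% CO2. Values are percent of untreated controls. Pentamidine served as positive control.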

Plasmodium falciparum [2] = assay: Antiplasmodial activity against Plasmodium falciparum FcB1/Columbia infected in human red blood cells assessed as parasite growth inhibition at 10 uM after 48 hrs by [3H]-hypoxanthine incorporation assay relative to control; type: functional; conditions: read-out: GI
Procedure, shortened: (§2)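 P. falciparum FcB1 (Colombia) grown in human red cells, in triplicate. Screened at 50 and 10 µM in 96-well plates for 48 h at 37 °C under reduced oxygen, then [3H]-hypoxanthine was added and incorporation counted. Counts per minute are given as percent of untreated controls.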

[3] = system: Trypanosoma brucei gambiense; assay: Antitrypanosomal activity against Trypanosoma brucei gambiense Feo assessed as parasite growth inhibition at 10 uM after 72 hrs by fluorescence assay relative to control; type: functional; conditions: read-out: GI; procedure, shortened: as §1
B16 = assay: Cytotoxicity against mouse B16 cells assessed as cell viability after 48 hrs by MTT assay; type: cell-based; conditions: B16, 48 h
Procedure, shortened: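 B16 murine melanoma cells, 5000/well, treated 24 h after plating. Compounds were tested at 0.01 to 100 µM final (DMSO stock 2.5 mg/mL), in triplicate, for 48 h at 37 °C under 5% CO2.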

[4] = Antivascular activity in human EAhy926 cells assessed as concentration require to adopt rounding shape after 2 hrs by microscopic analysis; type: functional, EA.hy 926
Leishmania amazonensis = assay: Leishmanicidal activity against promastigote stage of Leishmania amazonensis MHOM/BR/PH8 after 48 hrs by MTT assay; type: functional, organism-based; conditions: MHOM/BR/PH8, 48 h
Procedure, shortened: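 L. amazonensis MHOM/BR/PH8 promastigotes in Schneider's medium with 20% heat-inactivated FCS, at 10^5 per well in log phase. MTT was added for 4 h at 37 °C, formazan dissolved in DMSO and read at 570 nm. Amphotericin B was the reference drug.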

[5] = Cytotoxicity against rat L6 cells assessed as viable cells at 1 uM after 72 hrs by MTT assay relative to control; type: cell-based; conditions: read-out: Activity
Procedure, shortened: (§3)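 L6 rat skeletal myoblasts, about 4 × 10^4 cells/well, dosed 24 h after seeding at 10 and 1 µM, in triplicate. After 72 h, MTT was added for 2 h, formazan was dissolved in detergent for 2 h at room temperature in the dark, and absorbance was read at 570 nm. Results are given as percent viable cells.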

[6] = Cytotoxicity against rat L6 cells assessed as viable cells at 10 uM after 72 hrs by MTT assay relative to control; type: cell-based; conditions: read-out: Activity; procedure, shortened: as §3
Tubulin (Homo sapiens) = Tubulin (Homo sapiens) (UniProt P68371+Q9H4B7+P0DPH7+P68366+Q13509+Q71U36+P04350+Q3ZCM7+P07437+P68363+Q9BQE3+Q6PEY2+Q13885+Q9BVA1+Q9BUF5); assay: Inhibition of tubulin (unknown origin) polymerization at 30 uM preincubated for 45 mins followed by GTP addition measured after 2 hrs by fluorescence assay relative to control; type: protein-complex assay
Tubulin = assay: Inhibition of tubulin (unknown origin) polymerization preincubated for 45 mins followed by GTP addition measured after 2 hrs by fluorescence assay; type: protein-complex assay, Homo sapiens
Plasmodium falciparum [7] = assay: Antiplasmodial activity against Plasmodium falciparum FcB1/Columbia infected in human red blood cells assessed as parasite growth inhibition after 48 hrs by [3H]-hypoxanthine incorporation assay; type: functional, organism-based
Procedure, shortened: as §2, with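 “controls. Selected compounds were then re-run at 100 to 0.195 µM, with IC50 taken from sigmoidal inhibition curves.” for “controls.”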

[8] = system: Trypanosoma brucei gambiense; assay: Antitrypanosomal activity against Trypanosoma brucei gambiense Feo assessed as parasite growth inhibition after 72 hrs by fluorescence assay; type: functional, organism-based
Procedure, shortened: as §1, with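 “CO2. Resazurin (45 µM final) was added for 4 h at 37 °C, followed by 22 h at room temperature, and fluorescence read at ex 535/em 590 nm.” for “CO2.”, “controls. […]” for “controls.”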

| Compound | inhibition of growth at 50 µM [1] [%] | inhibition of growth at 10 µM (Plasmodium falciparum [2]) [%] | inhibition of growth at 10 µM [3] [%] | IC50 (B16) [µM] | Activity [4] [µM] | IC50 (Leishmania amazonensis) [µM] | viability at 72 h, 1 µM [5] [%] | viability at 72 h, 10 µM [6] [%] | inhibition (Tubulin (Homo sapiens)) [%] | IC50 (Tubulin) [µM] | IC50 (Plasmodium falciparum [7]) [µM] | IC90 (Plasmodium falciparum [7]) [µM] | IC50 [8] [µM] |
| --- | --- | --- | --- | --- | --- | --- | --- | --- | --- | --- | --- | --- | --- |
| COc1c(O)cc2oc(-c3ccc(O)cc3)c(OC)c(=O)c2c1O [3,6-DIMETHOXY KAEMPFEROL] | 88.8 | 0 | 40.7 | 74.1 | >100 | 8.07 | 86.2 | 73.5 |  |  |  |  |  |
| COc1cc(-c2oc3cc(O)c(OC)c(O)c3c(=O)c2OC)cc(O)c1OC | 82.6 | 0 | 37.8 | 33.9 | 1.6 | 10.2 | 97.6 | 44.2 | 99 | 17.8 |  |  |  |
| COc1ccc(-c2oc3cc(O)c(OC)c(O)c3c(=O)c2OC)cc1OC | 99.8 | 21.3 | 76.2 | 28.9 | 25 | 8.15 | 99.7 | 94.7 | 75.1 | 19.3 |  |  |  |
| COc1c(-c2ccc(O)cc2)oc2cc(O)cc(O)c2c1=O [ISOKAEMPFERIDE] | 93.4 | 2.9 | 36.6 | 75.8 | >100 | 14.3 | 85 | 61 |  |  |  |  |  |
| COc1cc(-c2oc3cc(OC)c(OC)c(OC)c3c(=O)c2OC)cc(OC)c1OC | 72.4 | 35 | 25.9 | > 100 | >100 | 31.6 | 93.8 | 81.2 |  |  | 5.8 | 10.8 |  |
| CC(=O)Oc1ccc(-c2oc3cc(OC(C)=O)cc(O)c3c(=O)c2OC(C)=O)cc1 | 5.6 | 7.6 | 0 | 39.8 | >100 | 12.3 | 90.2 | 94.8 |  |  |  |  |  |
| COc1ccc(-c2oc3cc(OC)c(OC)c(O)c3c(=O)c2OC)cc1 | 8 | 0 | 18.3 | > 100 | >100 | 14.8 | 85.3 | 96.5 |  |  |  |  |  |
| COc1cc(-c2oc3cc(O)c(OC)c(O)c3c(=O)c2OC)cc(OC)c1OC | 38.1 | 13.2 | 42.9 | 91.2 | 12.5 | 9.65 | 96.1 | 78.2 | 69.9 | 21.4 |  |  |  |
| COc1cc(O)c2c(=O)c(OC)c(-c3ccc(O)cc3)oc2c1 [KUMATAKENIN] | 26.4 | 7.2 | 25.2 | 57.5 | 50 | 22.9 | 81.3 | 38.7 |  |  |  |  |  |
| COc1ccc(-c2oc3cc(OC)c(OC)c(OC)c3c(=O)c2OC)cc1 | 24.9 | 0 | 29.4 | > 100 | 50 | 37.2 | 88.3 | 93.6 |  |  |  |  |  |
| C[C@@H]1[C@H](O)[C@@H](C)/C=C/C=C/C=C/C=C/C=C/C=C/C=C/[C@H](O[C@@H]2O[C@H](C)[C@@H](O)[C@H](N)[C@@H]2O)C[C@@H]2O[C@](O)(C[C@@H](O)C[C@@H](O)[C@H](O)CC[C@@H](O)C[C@@H](O)CC(=O)O[C@H]1C)C[C@H](O)[C@H]2C(=O)O [AMPHOTERICIN B] |  |  |  |  |  | 0.0725 |  |  |  |  |  |  |  |
| COc1ccc(-c2oc3cc(O)c(OC)c(O)c3c(=O)c2OC)cc1 [SANTIN] | 83.1 | 0 | 33.2 | 45.7 | 12.5 | 63.1 | 90.9 | 40.8 | 100 | 5.7 |  |  |  |
| COc1ccc(-c2oc3cc(OC)cc(O)c3c(=O)c2OC)cc1 | 19.9 | 3.9 | 4.6 | > 100 | 100 | 33 | 99.1 | 100 |  |  |  |  |  |
| COc1ccc(/C=C\c2cc(OC)c(OC)c(OC)c2)cc1O [COMBRETASTATIN A4] |  |  |  |  | 0.27 |  |  |  |  |  |  |  |  |
| COc1c(O)c(OC)c2oc(-c3ccc(O)cc3)c(OC)c(=O)c2c1O | 50.7 | 0.6 | 14.6 | > 100 | >100 | 27.3 | 88.4 | 80.4 |  |  |  |  |  |
| O=c1c(O)c(-c2ccc(O)cc2)oc2cc(O)cc(O)c12 [KAEMPFEROL] | 86.5 | 0 | 55.1 | 53.7 | >100 | 27.6 | 93.8 | 100 |  |  |  |  |  |
| COc1cc(-c2oc3cc(OC)c(OC)c(O)c3c(=O)c2OC)cc(OC)c1OC | 40.5 | 21.7 | 17.6 | 11.5 | >100 | 21.8 | 99.2 | 53.5 |  |  |  |  |  |
| N=C(N)c1ccc(OCCCCCOc2ccc(C(=N)N)cc2)cc1 [PENTAMIDINE] |  |  |  |  |  |  |  |  |  |  |  |  | 0.007 |
